Results taken from ChEMBL document CHEMBL3098067, “Novel di-tertiary-butyl phenylhydrazones as dual cyclooxygenase-2/5-lipoxygenase inhibitors: synthesis, COX/LOX inhibition, molecular modeling, and insights into their cytotoxicities” (Bioorg Med Chem Lett, 2014).
Calls of active or inactive are those of the source. The calls are words filed in the database; no cut-off is given here.

How the values were obtained:
[1] = tested on: HCA-7; assay: Cytotoxicity against human HCA-7 cells expressing COX-2, 5-LOX, CD44v6 assessed as growth inhibition after 24 hrs by MTT assay; format: functional, cell-based
In short: (§1)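 HCA7 and HIEC6 cells were exposed to a range of test concentrations for 24 h. Cytotoxicity was read by MTT assay and expressed as percent growth inhibition, with untreated cells set to 0% inhibition.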

[2] = tested on: HCA-7; assay: Inhibition of hyaluronan-induced CD44v6 in human HCA-7 cells transfected with Has2cDNA assessed as downregulation of COX-1 protein expression at 5 uM after 24 hrs by Western blotting analysis; format: cell-based
In short: (§2)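 HCA7 cells were transiently transfected with Has2 cDNA, grown 72 h, then treated for 24 h. Western blots were probed for CD44v6, COX-1, COX-2 and 5-LOX, with longer exposures used to show COX-2 and 5-LOX. The same blot was reprobed for β-tubulin as a loading control.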

[3] = tested on: HT-29; assay: Ratio of IC50 for COX-2 positive human HT-29 cells to IC50 for COX-2 positive human HT-29 cells transfected with CD44v6shRNA; format: functional
[4] = Cytotoxicity against COX-2 positive human HCA-7 cells transfected with CD44v6shRNA assessed as growth inhibition after 48 hrs by MTT assay; format: functional, cell-based; conditions: HCA-7, 48 h
[5] = tested on: HCA-7; assay: Inhibition of hyaluronan-induced CD44v6 in human HCA-7 cells transfected with Has2cDNA assessed as downregulation of COX-2 protein expression at 5 uM after 24 hrs by Western blotting analysis; format: cell-based; in short: as §2
[6] = Ratio of IC50 for COX-2 positive human HCA-7 cells to IC50 for COX-2 positive human HCA-7 cells transfected with CD44v6shRNA; format: functional
[7] = Ratio of IC50 for COX-2 positive mouse APC10.1 cells overexpressing HAS-2 to IC50 for COX-2 positive mouse APC10.1 cells transfected with CD44v6shRNA overexpressing HAS-2; format: functional
[8] = biological target: T1, Prostaglandin G/H synthase 1 (Ovis aries, UniProt P05979); assay: Inhibition of ram seminal vesicle COX-1 assessed as conversion of arachidonic acid to PGH2
T1 sequence (P05979 whole entry): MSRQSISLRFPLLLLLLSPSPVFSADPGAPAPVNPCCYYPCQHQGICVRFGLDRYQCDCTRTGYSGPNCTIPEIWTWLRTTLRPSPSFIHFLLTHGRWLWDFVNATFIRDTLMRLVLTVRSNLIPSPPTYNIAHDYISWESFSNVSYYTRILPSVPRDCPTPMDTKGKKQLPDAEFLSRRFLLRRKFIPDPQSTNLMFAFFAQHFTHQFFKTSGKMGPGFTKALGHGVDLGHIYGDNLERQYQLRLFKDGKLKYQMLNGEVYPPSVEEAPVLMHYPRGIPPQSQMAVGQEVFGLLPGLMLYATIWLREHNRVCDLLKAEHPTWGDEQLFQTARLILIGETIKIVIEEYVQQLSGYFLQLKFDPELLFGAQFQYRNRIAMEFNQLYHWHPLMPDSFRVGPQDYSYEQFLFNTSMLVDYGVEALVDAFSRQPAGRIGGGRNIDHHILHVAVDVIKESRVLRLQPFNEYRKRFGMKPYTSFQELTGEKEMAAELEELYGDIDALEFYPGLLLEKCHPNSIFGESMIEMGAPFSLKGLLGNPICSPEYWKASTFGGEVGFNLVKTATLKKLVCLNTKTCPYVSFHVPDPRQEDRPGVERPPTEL
In short: (§3)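 Assays used enzyme immobilized in ELISA plates, with activity read by ELISA. IC50 values are given in µM.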

[9] = biological target: T2, Polyunsaturated fatty acid 5-lipoxygenase (Homo sapiens, UniProt P09917); assay: Inhibition of 5-LOX (unknown origin) by ELISA; in short: as §3
T2 sequence (P09917 whole entry): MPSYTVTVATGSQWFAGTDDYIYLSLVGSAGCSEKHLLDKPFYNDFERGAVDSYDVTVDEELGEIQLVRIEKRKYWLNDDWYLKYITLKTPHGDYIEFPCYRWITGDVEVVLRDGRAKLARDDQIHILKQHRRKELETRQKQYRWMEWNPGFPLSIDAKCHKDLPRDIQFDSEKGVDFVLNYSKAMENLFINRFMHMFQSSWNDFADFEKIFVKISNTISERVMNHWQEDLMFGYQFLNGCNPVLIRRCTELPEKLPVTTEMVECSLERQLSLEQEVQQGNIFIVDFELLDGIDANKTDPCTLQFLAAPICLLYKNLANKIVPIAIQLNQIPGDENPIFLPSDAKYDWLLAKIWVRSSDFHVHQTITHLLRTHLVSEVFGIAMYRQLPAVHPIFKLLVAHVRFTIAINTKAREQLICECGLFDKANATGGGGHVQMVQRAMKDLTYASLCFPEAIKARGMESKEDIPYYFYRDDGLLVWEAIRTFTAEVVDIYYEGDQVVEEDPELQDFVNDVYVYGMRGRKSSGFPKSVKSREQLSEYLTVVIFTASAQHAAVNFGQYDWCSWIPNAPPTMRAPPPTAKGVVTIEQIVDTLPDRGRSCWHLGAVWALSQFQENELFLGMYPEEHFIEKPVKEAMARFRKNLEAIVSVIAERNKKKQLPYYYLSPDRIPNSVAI

[10] = tested on: HCA-7; assay: Inhibition of hyaluronan-induced CD44v6 in human HCA-7 cells transfected with Has2cDNA assessed as downregulation of 5-LOX protein expression at 5 uM after 24 hrs by Western blotting analysis; format: cell-based; in short: as §2
[11] = tested on: SW480; assay: Cytotoxicity against COX-2 negative human SW480 cells assessed as growth inhibition by CellTiter-96 AQueous assay; format: functional, cell-based
[12] = Cytotoxicity against COX-2 positive mouse APC10.1 cells overexpressing HAS-2 assessed as growth inhibition by CellTiter-96 AQueous assay; format: functional, cell-based
[13] = tested on: HT-29; assay: Cytotoxicity against COX-2 positive human HT-29 cells transfected with CD44v6shRNA assessed as growth inhibition after 48 hrs by MTT assay; format: functional, cell-based; conditions: HT-29, 48 h
[14] = biological target: T3, Prostaglandin G/H synthase 2 (Homo sapiens, UniProt P35354); assay: Inhibition of COX-2 (unknown origin) by ELISA
T3 sequence (P35354 whole entry): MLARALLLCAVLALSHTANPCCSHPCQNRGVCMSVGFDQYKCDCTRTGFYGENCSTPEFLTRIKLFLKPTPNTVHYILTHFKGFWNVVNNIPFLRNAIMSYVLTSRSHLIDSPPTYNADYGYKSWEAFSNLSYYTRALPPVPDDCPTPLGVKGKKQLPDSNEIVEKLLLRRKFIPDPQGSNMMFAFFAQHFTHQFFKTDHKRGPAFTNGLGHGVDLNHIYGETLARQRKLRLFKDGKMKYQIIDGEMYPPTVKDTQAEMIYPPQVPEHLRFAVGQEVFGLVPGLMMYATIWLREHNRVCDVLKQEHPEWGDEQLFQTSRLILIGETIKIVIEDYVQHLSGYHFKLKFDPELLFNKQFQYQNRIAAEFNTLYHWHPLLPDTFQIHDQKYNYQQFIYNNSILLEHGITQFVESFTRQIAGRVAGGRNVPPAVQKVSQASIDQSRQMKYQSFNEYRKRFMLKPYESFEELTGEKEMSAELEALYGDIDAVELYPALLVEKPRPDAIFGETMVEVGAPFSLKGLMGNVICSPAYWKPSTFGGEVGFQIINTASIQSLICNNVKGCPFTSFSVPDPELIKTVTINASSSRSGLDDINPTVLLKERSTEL

[15] = Cytotoxicity against COX-2 positive human HCA-7 cells assessed as growth inhibition by CellTiter-96 AQueous assay; format: functional, cell-based
[16] = Downregulation of hyaluronan-induced CD44v6 protein expression in human HCA-7 cells transfected with Has2cDNA at 5 uM after 24 hrs by Western blotting analysis; format: functional, cell-based; in short: as §2
[17] = tested on: HT-29; assay: Cytotoxicity against COX-2 positive human HT-29 cells assessed as growth inhibition by CellTiter-96 AQueous assay; format: functional, cell-based
[18] = Cytotoxicity against COX-2 positive mouse APC10.1 cells transfected with CD44v6shRNA overexpressing HAS-2 assessed as growth inhibition after 48 hrs by MTT assay; format: functional, cell-based
[19] = tested on: HT-29; assay: Downregulation of hyaluronan-induced CD44v6 m-RNA expression in human HT-29 cells transfected with Has2cDNA and CD44v6shRNA at 5 uM after 24 hrs by qRT-PCR analysis; format: functional, cell-based
In short: (§4)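 HT29 cells were transiently transfected with Has2 cDNA alone, or with Has2 cDNA followed by CD44v6 shRNA. They were grown 72 h, then treated for 24 h. CD44v6 mRNA was quantified by qRT-PCR in three independent experiments, each with triplicate samples.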

[20] = tested on: HT-29; assay: Downregulation of hyaluronan-induced CD44v6 m-RNA expression in human HT-29 cells transfected with Has2cDNA at 5 uM after 24 hrs by qRT-PCR analysis; format: functional, cell-based; in short: as §4
[21] = Cytotoxicity against COX-2, LOX, CD44v6-deficient HIEC6 cells assessed as growth inhibition after 24 hrs by MTT assay; format: cell-based; conditions: human, hiec6, 24 h; in short: as §1
[22] = tested on: HCA-7; assay: Inhibition of hyaluronan-induced CD44v6 in human HCA-7 cells transfected with Has2cDNA assessed as downregulation of 5-LOX protein expression at 50 uM after 24 hrs by Western blotting analysis; format: cell-based; in short: as §2
[23] = tested on: HCA-7; assay: Inhibition of hyaluronan-induced CD44v6 in human HCA-7 cells transfected with Has2cDNA assessed as downregulation of COX-2 protein expression at 50 uM after 24 hrs by Western blotting analysis; format: cell-based; in short: as §2
[24] = tested on: HCA-7; assay: Inhibition of hyaluronan-induced CD44v6 in human HCA-7 cells transfected with Has2cDNA assessed as downregulation of COX-1 protein expression at 50 uM after 24 hrs by Western blotting analysis; format: cell-based; in short: as §2

Compound | IC50 [8] | IC50 [9] | IC50 [14] | growth inhibition (GI) [1] | Activity [2] | Ratio IC50 [3] | IC50 [4] | Activity [5] | Ratio IC50 [6] | Ratio IC50 [7] | Activity [10] | IC50 [11] | IC50 [12] | IC50 [13] | IC50 [15] | Activity [16] | IC50 [17] | IC50 [18] | other results
CC(C)(C)c1cc(C=O)c(O)c(C(C)(C)C)c1 | – | – | – | Active | – | – | – | – | – | – | – | – | – | – | – | – | – | – | –
CC(C)(C)c1cc(/C=N/NC(=O)c2ccccc2O)c(O)c(C(C)(C)C)c1 | 44.6 µM | 8 µM | 5.13 µM | Active | Active | 20 | 0.078 µM | Active | 21 | 37.3 | Active | 15.5 µM | 5.6 µM | 0.09 µM | 1.6 µM | Active | 1.8 µM | 0.15 µM | Activity [19]: Active; Activity [20]: Active; Activity [21]: Non-toxic
CC1(C)Cc2c(-c3ccccc3)c(-c3ccc(Cl)cc3)c(CC(=O)O)n2C1 [LICOFELONE] | 0.8 µM | – | – | – | – | – | 18.5 µM | – | – | – | – | 68 µM | 70.6 µM | 21.1 µM | 60.9 µM | – | 67 µM | 23 µM | Activity [22]: Active; Activity [23]: Active; Activity [24]: Active
NNC(=O)c1ccccc1O | – | – | – | Active | – | – | – | – | – | – | – | – | – | – | – | – | – | – | –
Cc1ccc(-c2cc(C(F)(F)F)nn2-c2ccc(S(N)(=O)=O)cc2)cc1 [CELECOXIB] | – | – | – | – | Active | – | 0.75 µM | Active | – | – | Active | 6.9 µM | 13.4 µM | 0.7 µM | 4.9 µM | – | 5.7 µM | 1.3 µM | –

More lines, main results first:

IC50 [8] | IC50 [9] | IC50 [14] | Compound | growth inhibition (GI) [1] | Activity [2] | Ratio IC50 [3] | IC50 [4] | Activity [5] | Ratio IC50 [6] | Ratio IC50 [7] | Activity [10] | IC50 [11] | IC50 [12] | IC50 [13] | IC50 [15] | Activity [16] | IC50 [17] | IC50 [18] | other results
> 300 µM | 6.25 µM | 7.11 µM | CC(C)(C)c1cc(/C=N/NC(=O)c2ccncc2)c(O)c(C(C)(C)C)c1 | – | Active | 8 | 0.76 µM | Active | 8.4 | 6.1 | Active | 33.7 µM | 18.2 µM | 0.71 µM | 6.4 µM | Active | 5.8 µM | 3 µM | –
25.5 µM | 5.88 µM | 6.49 µM | CC(C)(C)c1cc(/C=N/NC(=O)c2ccccc2)c(O)c(C(C)(C)C)c1 | – | Active | 6.7 | 0.56 µM | Active | 7.7 | 6.1 | Active | 35.7 µM | 11.9 µM | 0.85 µM | 4.3 µM | Active | 5.7 µM | 1.8 µM | –
> 300 µM | 5.55 µM | 8.8 µM | CC(C)(C)c1cc(/C=N/NC(=O)c2cccnc2)c(O)c(C(C)(C)C)c1 | – | Active | 12 | 0.26 µM | Active | 14 | 7.2 | Active | 37 µM | 13.8 µM | 0.35 µM | 3.5 µM | Active | 4.3 µM | 1.9 µM | –
